# Assay outcomes deposited in PubChem by Sanford-Burnham Center for Chemical Genomics.
# The list is not random: actives were taken first. Their share in the collection is about 2.3%.
# DNMT1 block = DNMT1 (human) enzyme inhibition; P26358; AID 588458; inhibition (reported as % activation of signal), % at 10 µM; DNMT1 molecular beacon, Hinp1I cleavage, fluorescence; 0.83% of 360,000 active; in the data active = inhibition above about 50%
# Rpn11 block = inhibitors of human proteasome Rpn11 | O00487 | 0.59% of 360,000 active | human 26S proteasome, Ub4-pepOG fluorescence polarization; 20S core pre-blocked with epoxomicin | inhibition, % at 20 µM;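 active = inhibition at 20 µM, scaled to each plate's controls, above about 33%, limit read from the data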
# Target sequence (O00487 whole entry, looked up): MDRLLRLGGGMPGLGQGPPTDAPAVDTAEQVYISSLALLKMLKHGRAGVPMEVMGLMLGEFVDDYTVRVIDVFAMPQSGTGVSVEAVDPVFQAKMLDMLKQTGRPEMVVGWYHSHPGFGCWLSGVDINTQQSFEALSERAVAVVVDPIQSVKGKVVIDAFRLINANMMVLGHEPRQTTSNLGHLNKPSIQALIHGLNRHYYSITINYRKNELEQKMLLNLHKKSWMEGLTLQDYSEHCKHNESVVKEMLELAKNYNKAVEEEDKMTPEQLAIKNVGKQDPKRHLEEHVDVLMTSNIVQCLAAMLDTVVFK
# CSN inh = blocks human CSN-mediated cullin deneddylation; Purified CSN, SCF-Nedd8-OG deneddylation, fluorescence polarization; inhibition, % at 12.5 µM; 0.38% of 360,000 active;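 active = pattern-corrected inhibition above about 35%, with an unprinted fluorescence ratio check between 0.5 and 1.5, limit read from the data, passing the limit was not always enough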;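 also: 0% = enzyme with substrate and 100% = substrate without enzyme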
# Target sequence (Q92905 whole entry, looked up, one chain of several): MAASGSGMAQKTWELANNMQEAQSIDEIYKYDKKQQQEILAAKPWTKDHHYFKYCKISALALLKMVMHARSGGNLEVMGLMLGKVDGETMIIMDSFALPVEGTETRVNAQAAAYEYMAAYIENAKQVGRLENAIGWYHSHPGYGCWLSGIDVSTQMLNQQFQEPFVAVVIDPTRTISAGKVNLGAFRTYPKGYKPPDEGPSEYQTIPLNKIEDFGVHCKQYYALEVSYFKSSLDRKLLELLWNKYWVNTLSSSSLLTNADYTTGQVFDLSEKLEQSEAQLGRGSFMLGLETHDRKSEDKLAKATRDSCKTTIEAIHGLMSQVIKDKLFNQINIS
#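 Detection – fluorescence polarization · System – HEK293T-derived human Csn5 enzyme · Controls – substrate-only high control, full reaction low control · Timing – 90 min, room temperature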
# SUMO1-SIM PPI = SUMO1-SIM interaction modulation; SUMO1 binding to a labelled peptide, TR-FRET, 1 h; inhibition, % at 20 µM; 0.33% of 360,000 active; in the data active = inhibition above about 37%
# MT1-MMP act inh = MT1-MMP (human) activation inhibition. HT1080 RFP-PRO-GFP cells, GFP/RFP ratio fluorescence, overnight; percent of plate control window, DMSO zero. 0.061% of 360,000 active. P50281. AID 651647. GFP/RFP ratio change, % at 20 µM;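 active = GFP/RFP ratio change of at least 30% with cell ATP level not reduced by more than half and red fluorescence within 50% of control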
#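 Material: RFP-PRO-GFP reporter HT1080 cells. Dosing: single-point 20 µM compound, 1% DMSO. Controls: DMSO and RFP-L50D-GFP cell wells. Timing: cells overnight before dosing, compound overnight, 37 °C, 5% CO2. Measure: GFP/RFP fluorescence ratio.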
# SKN-1 block = blocks SKN-1 activity in C. elegans. C. elegans VP596 Pgst-4::GFP/RFP ratio, acrylamide-induced, 24 h. inhibition, % at 21.8 µM. 0.49% of 360,000 active;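 active = interference check ratio from 0.5 to 1.5 plus GFP to RFP signal ratio inhibition reaching or exceeding a fixed threshold, cut at about 30% in these data, passing the limit was not always enough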
# Rpn11 inh conf = Rpn11 inhibition confirmation, single concentration. shares compounds with Rpn11 block. purified human 26S proteasome, Ub4-pepOG fluorescence polarization; proteasome pretreated with epoxomicin. inhibition, % at 20 µM. 29% of 1,900 active
# MMP-2 counter = MMP-2 (human) inhibition counter-screen; shares compounds with Rpn11 block; recombinant MMP-2, FRET peptide cleavage fluorescence; AID 602330; 4% of 1,900 active; inhibition, % at 20 µM;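 also: human MMP-2 activated beforehand with APMA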
# Thrombin FP = blocks bovine thrombin, flagging nonselective RPN11 hits; bovine thrombin cleavage of Ub4-pepOG, fluorescence polarization; inhibition, % at 20 µM; shares compounds with Rpn11 block; AID 602333; 13% of 1,900 active;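 active = mean inhibition at least 40% at 20 µM, or signal 3 deviations below plate average, so some actives read negative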;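 also: plate controls were thrombin with DMSO for no effect and buffer wells lacking thrombin for full effect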
# The depositor's hits bear a star; nt = no result given; + = active, no number. Rule as the data show it, unless noted: active = inhibition above about 40%; inactive = the rest.
SMILES,DNMT1 block,Rpn11 block,CSN inh,SUMO1-SIM PPI,MT1-MMP act inh,SKN-1 block,Rpn11 inh conf,MMP-2 counter,Thrombin FP
CC1C(=O)N(Cc2cn(Cc3ccco3)nn2)CCS(=O)(=O)N1Cc1ccc(-c2cccnc2)cc1 (stereo not drawn),0,46*,10,18,-5,-2,-3,23,13
COc1ccc(C(O)c2nc(-c3ccccc3C)cs2)cc1 (stereo not drawn),-1,2,-3,1,-2,8,nt,nt,nt
Cc1ccccc1S(=O)(=O)N1C[C@@H]2C(C(=O)C[C@@H]3C(=O)N(C)C(=O)[C@@H]32)[C@@H]1c1ccc(Cl)cc1 (stereo partly drawn),nt,nt,-2,1,1,-6,nt,nt,nt
O=C(N/N=C/c1cccc([N+](=O)[O-])c1)c1ccc(Br)cc1,20,42*,12,-7,3,0,17,41*,1
COc1cc(/C=C(\C#N)C(=O)NCCc2ccccc2)cc(OC)c1O,-1,79*,35,-39,-122,-4,54*,3,52*
Cc1ccc(CS(=O)Cc2ccc(C(=O)NCc3cccs3)o2)cc1 (stereo not drawn),-2,64*,-1,4,4,11,-10,-1,-18
N#Cc1cc(C(=O)c2cc(Br)ccc2O)cn(Cc2ccccc2)c1=O,1,50*,7,-1,-7,8,13,0,18
NS(=O)(=O)c1ccc(NC(=O)Nc2ccc(S(N)(=O)=O)cc2)cc1,3,-8,-3,4,-3,-5,nt,nt,nt
O=[N+]([O-])c1ccc(NN=Cc2cccc3ccccc23)cc1,5,51*,8,-1,-23,19,14,-12,6
Cc1cc(OCC(=O)OCC(=O)N(Cc2ccccc2)C(C)(C)C)ccc1Cl,1,-1,-4,3,-1,14,nt,nt,nt
Cc1ccc(CN2CC(N3CCN(CC4CC4)CC3)CS2(=O)=O)cc1 (stereo not drawn),5,-2,-1,4,6,2,nt,nt,nt
CCOC1=C2[C@H](c3ccccc3)N(S(=O)(=O)c3ccc(C)cc3)C(C(C)(C)C)[C@H]2C(C#N)(C#N)C(C#N)(C#N)C1 (stereo partly drawn),-23,12,-1,8,-3,-3,nt,nt,nt
Cc1cc(C)n2nc(N)c(N=Nc3ccc4c(c3)OCO4)c2n1,3,44*,11,-5,14,-3,37,-63,36
O=C(Cn1cc(C(=O)COc2ccccc2)c2ccccc21)NCc1ccco1,5,38*,6,2,-2,9,60*,21,39
CC(=O)c1cccc(-c2ccc3c(c2)C(C)(Cc2ccccc2F)C(=O)N3)c1 (stereo not drawn),0,5,-1,6,0,11,nt,nt,nt
CC(=O)C1=C(O)C(=CC=Cc2ccccc2)OC1=O,5,41*,9,-13,-5,9,43*,-17,26
COc1cc(/C=N/NC(=O)c2cncc(Br)c2)cc([N+](=O)[O-])c1O,1,68*,10,-30,8,12,18,28,7
CO[C@H]1CN(C)C(=O)c2cc(NC(=O)c3cc(C)on3)ccc2OC[C@@H](C)N(C(=O)C2CC2)C[C@H]1C,nt,nt,-3,5,1,-6,nt,nt,nt
CN(CC(=O)Nc1ccccc1Cl)C(=O)c1cccc(-n2cccc2)c1,-6,-6,1,1,0,2,nt,nt,nt
Cc1cccc(N2CCN(C3C(=O)Nc4ccccc4-n4nnnc43)CC2)c1C (stereo not drawn),nt,nt,1,5,-9,23,nt,nt,nt
CCOC(=O)CSc1nc2ccccc2n1C(=O)OCC,-1,46*,9,-2,-4,21,51*,-18,32
Brc1ccc(-c2nnc3ccc(N4CCN(c5ccccc5)CC4)nn23)cc1,26,62*,6,5,0,10,-5,-28,-16
Cn1c(CO)cnc1SCc1ccc(Cl)cc1,-8,107*,5,5,10,6,-12,-47,-6
O=C(N/N=C/c1cc([N+](=O)[O-])ccc1Cl)c1ccc2nc[nH]c2c1,3,69*,8,19,-2,-7,22,-7,2
Cc1nc2ccccc2n1C(C)c1nc2ccccc2n1CC(=O)c1ccc(OC(F)(F)F)cc1 (stereo not drawn),nt,nt,-4,1,2,-2,nt,nt,nt
SMILES,DNMT1 block,Rpn11 block,CSN inh,SUMO1-SIM PPI,MT1-MMP act inh,SKN-1 block,Rpn11 inh conf,MMP-2 counter,Thrombin FP
C[C@@H]1O[C@@H](OC[C@H]2O[C@@H](Oc3cc(O)c4c(=O)cc(-c5ccc(O)c(O)c5)oc4c3)[C@H](O)[C@@H](O)[C@@H]2O)[C@H](O)[C@H](O)[C@H]1O,8,-5,-1,-20,9,4,nt,nt,nt
CN(C(=O)CN1CCN(c2cc(-c3ccc(-c4ccccc4)cc3)ncn2)CC1)c1ccccc1,-2,-2,-1,6,4,0,nt,nt,nt
NS(=O)(=O)c1ccc(NC(=O)Nc2ccccc2)cc1,-5,41*,1,-1,1,-3,-14,-11,-31
CCN1C(=O)/C(=C/c2c(C)nn(C)c2C)SC1=S,-3,38*,10,-26,9,7,33,-32,21
O=C(NC1CCCC1)C(c1ccccc1)n1c(CSCCOc2ccccc2)nc2ccccc21 (stereo not drawn),nt,nt,-2,4,2,2,nt,nt,nt
CCOc1ccc(OCCC(=O)Nc2ccc(F)cc2C)cc1,2,-2,-5,-5,-1,14,nt,nt,nt
COc1ccc2c(C)cc(SCC(=O)N3CCOCC3)nc2c1,1,40*,20,1,-128,-11,41*,-69,24
CCOC(=O)[C@]12CCC=C1N(CCC1=CCCCC1)C(=O)[C@H](CC(=O)N1CCSCC1)C2,nt,nt,-3,8,0,8,nt,nt,nt
CC1(C(=O)NS(=O)(=O)c2ccccc2Cl)CCN1C(=O)COc1ccc(Cl)cc1 (stereo not drawn),2,-8,-5,8,1,14,nt,nt,nt
CCc1ccc(NC(=O)CS(=O)CC(=O)Nc2ccc(N3CCOCC3)cc2)cc1 (stereo not drawn),45,52*,9,25,3,9,7,-22,-21
Cc1cccc(OCC(=O)Nc2ccc3c4c(cccc24)CC3)c1C,29,0,1,0,0,7,nt,nt,nt
Cc1ccc(C(=O)C2C(=O)C3CCC2C3)cc1 (stereo not drawn),5,-2,2,3,2,12,nt,nt,nt
COc1cccc(-c2cc(CNC(=O)[C@H]3O[C@@H](n4cnc5c(N)ncnc54)[C@H](O)[C@@H]3O)no2)c1,7,-9,-2,1,3,6,nt,nt,nt
Cc1ccc(-c2nc(CN3CCCCC3CCN3CCCC3=O)c(C)o2)o1 (stereo not drawn),-6,41*,-5,-7,-7,-13,18,5,16
